Results collected from several papers.
Compare with care: the assays were run in different laboratories.
Target: Aurora kinase A (AURKA, Homo sapiens, UniProt O14965)
Residues used in one study (O14965 1-403): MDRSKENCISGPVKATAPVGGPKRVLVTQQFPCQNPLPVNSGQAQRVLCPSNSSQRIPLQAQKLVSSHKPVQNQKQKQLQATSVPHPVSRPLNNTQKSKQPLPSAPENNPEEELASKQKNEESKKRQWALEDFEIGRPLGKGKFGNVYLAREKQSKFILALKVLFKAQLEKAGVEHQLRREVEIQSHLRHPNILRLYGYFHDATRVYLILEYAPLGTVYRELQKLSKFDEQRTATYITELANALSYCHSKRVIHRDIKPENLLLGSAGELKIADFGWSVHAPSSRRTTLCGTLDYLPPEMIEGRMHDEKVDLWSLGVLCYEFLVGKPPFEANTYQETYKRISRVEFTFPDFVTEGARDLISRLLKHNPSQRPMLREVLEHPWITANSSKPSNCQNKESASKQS

Compound	assay	conditions	endpoint	value
C1=C/COCc2cc(ccc2OCCN2CCCC2)Nc2nccc(n2)-c2cccc(c2)COC/1	binding	0.1 µM	remaining binding	81%
N#Cc1ccc(NC(=O)Nc2ccccc2)cc1	cell-free assay, competition with immobilised ligand	25 µM	remaining binding	80%
CCCCC(=O)Nc1ccc(-c2ccc3ncn(CCC)c(=O)c3c2)cn1	binding, competition with immobilised ligand	0.5 µM	remaining binding	100%
CN1CCN(C(=O)c2ccc(NC(=O)Nc3ccc(N(C)c4ccnc(Nc5ccc(CS(C)(=O)=O)cc5)n4)cc3)cc2)CC1	binding, competition with immobilised ligand	1 µM	remaining binding	0%
CC(=O)ON=C1C=CC(=C(C#N)c2ccccc2)C=C1	enzyme activity, inhibitor, ADP detection	20 µM	activity vs control	66%
C[C@H]1CC[C@H](n2c3cnccc3c3cnc(Nc4ccc5c(n4)CCN(C(=O)CO)C5)nc32)CC1	cell-free assay, competition with immobilised ligand	1 µM	remaining binding	100%
C=CC(=O)N1CCC([C@@H]2CCNc3c(C(N)=O)c(-c4ccc(Oc5ccccc5)cc4)nn32)CC1	enzyme activity, inhibitor	1 µM	inhibition	1%
COc1ccc2oc(-c3ccc4nc(N)oc4c3)c/c(=N\c3ccccc3NC(=O)CCN)c2c1	binding	1 µM	remaining binding	98%
C=CC(=O)N1CCC[C@@H](n2nc(-c3ccc(Oc4ccccc4)cc3)c3c(N)ncnc32)C1	enzyme activity, inhibitor	1 µM	inhibition	5%
C#Cc1cc(-c2cc(Nc3nc(N[C@@H](C)c4ccc(F)cn4)ncc3Cl)n[nH]2)ccc1C=O	enzyme activity, inhibitor	0.2 µM	inhibition	82%
